Laboratory results from paper PMC9037807 (RSC Advances, 2021).
pIC50: −log10 of the molar value. Several values for one entry are separate records, joined by “and”; a condition that tells them apart may be missing. Identical values can stand only once. Values belong to the molecule of their own block, whether it stands above or below them.

Columns and labels:
rat's stomach = test: Histo-pathological study of glandular and non-glandular stomach; format: in vivo; conditions: text description
[1] = tested on: carrageenan-induced rat paw edema; test: Carrageenan-induced rat paw edema model; format: in vivo; conditions: 10 mg kg−1 po, n = 4; for Edema inhibition %, 1 h / Edema thickness ± SEM, 1 h: 1 h after carrageenan injection; for Edema inhibition %, 3 h / Edema thickness ± SEM, 3 h: 3 h after carrageenan injection; for Edema inhibition %, 6 h / Edema thickness ± SEM, 6 h: 6 h after carrageenan injection
How it was run: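 Rats were dosed orally with test compound (10 mg kg−1) in 5% aqueous DMSO (v/v). […] Thirty minutes after dosing, 0.02 ml of 1% carrageenan was injected sub-plantar. Paw thickness was measured 1, 3 and 6 h after injection, and edema inhibition % was calculated from paw thickness.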

rat stomach = test: Ulcerogenic liability; format: in vivo; conditions: rats sacrificed 4 h after drug administration
ovine COX-1 = target: T1, ovine COX-1 (Ovis aries, UniProt P05979); test: In vitro cyclooxygenase; format: biochemical
T1 sequence (P05979 25-600): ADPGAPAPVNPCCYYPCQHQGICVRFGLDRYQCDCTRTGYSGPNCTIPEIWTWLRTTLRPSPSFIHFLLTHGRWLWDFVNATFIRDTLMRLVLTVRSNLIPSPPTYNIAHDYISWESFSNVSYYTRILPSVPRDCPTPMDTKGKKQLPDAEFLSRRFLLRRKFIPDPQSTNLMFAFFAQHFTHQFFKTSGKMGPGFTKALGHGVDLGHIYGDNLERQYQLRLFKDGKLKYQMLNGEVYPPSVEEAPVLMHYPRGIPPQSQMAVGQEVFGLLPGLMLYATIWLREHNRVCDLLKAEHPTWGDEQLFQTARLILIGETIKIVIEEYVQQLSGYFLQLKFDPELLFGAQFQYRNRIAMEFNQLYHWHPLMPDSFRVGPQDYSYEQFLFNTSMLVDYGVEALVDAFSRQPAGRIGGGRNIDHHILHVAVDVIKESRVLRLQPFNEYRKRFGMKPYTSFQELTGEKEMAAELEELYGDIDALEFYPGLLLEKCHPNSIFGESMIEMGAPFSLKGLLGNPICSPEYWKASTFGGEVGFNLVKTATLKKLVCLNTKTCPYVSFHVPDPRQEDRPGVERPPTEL

ovine COX-2 = target: T2, ovine COX-2 (Ovis aries, UniProt P79208); test: In vitro cyclooxygenase; format: biochemical; conditions: for Selectivity index (SI): COX-1 IC50/COX-2 IC50
T2 sequence (P79208 17-603): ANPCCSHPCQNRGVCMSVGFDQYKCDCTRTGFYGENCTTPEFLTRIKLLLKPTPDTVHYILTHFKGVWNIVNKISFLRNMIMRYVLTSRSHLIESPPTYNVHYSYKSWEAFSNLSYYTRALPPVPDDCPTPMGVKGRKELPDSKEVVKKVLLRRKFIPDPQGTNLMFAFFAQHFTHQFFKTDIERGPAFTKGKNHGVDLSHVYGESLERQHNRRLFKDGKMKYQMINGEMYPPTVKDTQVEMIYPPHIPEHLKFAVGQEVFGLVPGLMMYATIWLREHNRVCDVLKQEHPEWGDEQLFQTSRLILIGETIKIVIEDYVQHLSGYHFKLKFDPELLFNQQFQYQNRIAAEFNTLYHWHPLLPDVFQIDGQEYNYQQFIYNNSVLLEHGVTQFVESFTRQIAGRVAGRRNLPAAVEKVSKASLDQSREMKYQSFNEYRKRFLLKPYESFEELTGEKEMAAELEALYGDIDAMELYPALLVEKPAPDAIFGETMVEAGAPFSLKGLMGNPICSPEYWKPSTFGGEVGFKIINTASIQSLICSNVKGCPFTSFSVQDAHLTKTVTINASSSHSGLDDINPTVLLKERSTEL

SMILES: CS(=O)(=O)c1ccc(-c2nc3ccccc3n2CC(=O)N/N=C/c2ccc(Cl)cc2)cc1 [11b, (E)-N′-(4-Chlorobenzylidene)-2-(2-(4-(methylsulfonyl)phenyl)-1H-benzo[d]imidazol-1-yl) acetohydrazide]
- Severity of histopathological lesions of the stomach (in words) (rat's stomach): mild pathological lesions
- Edema inhibition %, 1 h [1]: 86%
- Edema thickness ± SEM, 1 h [1]: 0.357 ± 0.012 mm
- Edema inhibition %, 3 h [1]: 93%
- Edema thickness ± SEM, 3 h [1]: 0.155 ± 0.002 mm
- Edema inhibition %, 6 h [1]: 95%
- Edema thickness ± SEM, 6 h [1]: 0.094 ± 0.006 mm
- Ulcer index, mean (rat stomach): 0.83 mm
- pIC50 (ovine COX-1): 4.87
- pIC50 (ovine COX-2): 7.00
- Selectivity index (SI) (ovine COX-2): 134

SMILES: COc1ccc(/C=N/NC(=O)Cn2c(-c3ccc(S(C)(=O)=O)cc3)nc3cc(C)ccc32)cc1 [11k, (E)-N′-(4-Methoxybenzylidene)-2-(5-methyl-2-(4-(methylsulfonyl)phenyl)-1H-benzo[d]imidazol-1-yl) acetohydrazide]
- Severity of histopathological lesions of the stomach (in words) (rat's stomach): mild to moderate lesions
- Edema inhibition %, 1 h [1]: 82%
- Edema thickness ± SEM, 1 h [1]: 0.464 ± 0.014 mm
- Edema inhibition %, 3 h [1]: 92%
- Edema thickness ± SEM, 3 h [1]: 0.189 ± 0.017 mm
- Edema inhibition %, 6 h [1]: 94%
- Edema thickness ± SEM, 6 h [1]: 0.111 ± 0.009 mm
- Ulcer index, mean (rat stomach): 4.5 mm
- pIC50 (ovine COX-1): 4.91
- pIC50 (ovine COX-2): 7.00
- Selectivity index (SI) (ovine COX-2): 123

- pIC50 (ovine COX-1): 5.10
- pIC50 (ovine COX-2): 6.47
- Selectivity index (SI) (ovine COX-2): 23
SMILES: Cc1ccc2c(c1)nc(-c1ccc(S(C)(=O)=O)cc1)n2CC(=O)N/N=C/c1ccc(F)cc1 [11l, (E)-N′-(4-Fluorobenzylidene)-2-(5-methyl-2-(4-(methylsulfonyl)phenyl)-1H-benzo[d]imidazol-1-yl) acetohydrazide]
- Edema inhibition %, 1 h [1]: 47%
- Edema thickness ± SEM, 1 h [1]: 1.378 ± 0.009 mm
- Edema inhibition %, 3 h [1]: 51%
- Edema thickness ± SEM, 3 h [1]: 1.102 ± 0.086 mm
- Edema inhibition %, 6 h [1]: 55%
- Edema thickness ± SEM, 6 h [1]: 0.860 ± 0.010 mm

- pIC50 (ovine COX-1): 5.05
- pIC50 (ovine COX-2): 6.55
- Selectivity index (SI) (ovine COX-2): 32
SMILES: C/C(=N\NC(=O)Cn1c(-c2ccc(S(C)(=O)=O)cc2)nc2ccccc21)c1ccccc1 [12a, (E)-2-(2-(4-(Methylsulfonyl)phenyl)-1H-benzo[d]imidazol-1-yl)-N′-(1-phenylethylidene) acetohydrazide]
- Edema inhibition %, 1 h [1]: 50%
- Edema thickness ± SEM, 1 h [1]: 1.308 ± 0.101 mm
- Edema inhibition %, 3 h [1]: 54%
- Edema thickness ± SEM, 3 h [1]: 1.017 ± 0.024 mm
- Edema inhibition %, 6 h [1]: 60%
- Edema thickness ± SEM, 6 h [1]: 0.766 ± 0.006 mm

SMILES: C/C(=N\NC(=O)Cn1c(-c2ccc(S(C)(=O)=O)cc2)nc2ccccc21)c1ccc(Cl)cc1 [12b, (E)-N′-(1-(4-Chlorophenyl)ethylidene)-2-(2-(4-(methylsulfonyl)phenyl)-1H-benzo[d]imidazol-1-yl) acetohydrazide]
- Edema inhibition %, 1 h [1]: 80%
- Edema thickness ± SEM, 1 h [1]: 0.522 ± 0.009 mm
- Edema inhibition %, 3 h [1]: 89%
- Edema thickness ± SEM, 3 h [1]: 0.240 ± 0.014 mm
- Edema inhibition %, 6 h [1]: 95%
- Edema thickness ± SEM, 6 h [1]: 0.104 ± 0.005 mm
- pIC50 (ovine COX-1): 4.90
- pIC50 (ovine COX-2): 7.00
- Selectivity index (SI) (ovine COX-2): 125

SMILES: C/C(=N\NC(=O)Cn1c(-c2ccc(S(C)(=O)=O)cc2)nc2cc(Cl)ccc21)c1ccc(Cl)cc1 [12d, (E)-2-(5-Chloro-2-(4-(methylsulfonyl)phenyl)-1H-benzo[d]imidazol-1-yl)-N′-(1-(4-chlorophenyl)ethylidene) acetohydrazide]
- Severity of histopathological lesions of the stomach (in words) (rat's stomach): mild pathological lesions
- Edema inhibition %, 1 h [1]: 89%
- Edema thickness ± SEM, 1 h [1]: 0.286 ± 0.009 mm
- Edema inhibition %, 3 h [1]: 93%
- Edema thickness ± SEM, 3 h [1]: 0.154 ± 0.008 mm
- Edema inhibition %, 6 h [1]: 94.7% and 95%
- Edema thickness ± SEM, 6 h [1]: 0.098 ± 0.005 mm
- Ulcer index, mean (rat stomach): 1 mm
- pIC50 (ovine COX-1): 4.88
- pIC50 (ovine COX-2): 7.00
- Selectivity index (SI) (ovine COX-2): 132

- pIC50 (ovine COX-1): 4.96
- pIC50 (ovine COX-2): 6.72
- Selectivity index (SI) (ovine COX-2): 57
SMILES: C/C(=N\NC(=O)Cn1c(-c2ccc(S(C)(=O)=O)cc2)nc2cc(C)ccc21)c1ccc(Cl)cc1 [12f, (E)-N′-(1-(4-Chlorophenyl)ethylidene)-2-(5-methyl-2-(4-(methylsulfonyl)phenyl)-1H-benzo[d]imidazol-1-yl) acetohydrazide]
- Edema inhibition %, 1 h [1]: 60%
- Edema thickness ± SEM, 1 h [1]: 1.038 ± 0.014 mm
- Edema inhibition %, 3 h [1]: 64%
- Edema thickness ± SEM, 3 h [1]: 0.801 ± 0.013 mm
- Edema inhibition %, 6 h [1]: 70%
- Edema thickness ± SEM, 6 h [1]: 0.563 ± 0.012 mm

- Severity of histopathological lesions of the stomach (in words) (rat's stomach): mild lesions
SMILES: Cc1ccc(-c2cc(C(F)(F)F)nn2-c2ccc(S(N)(=O)=O)cc2)cc1 [Celecoxib, celecoxib, reference compound]
- Edema inhibition %, 1 h [1]: 74%
- Edema thickness ± SEM, 1 h [1]: 0.690 ± 0.017 mm
- Edema inhibition %, 3 h [1]: 94%
- Edema thickness ± SEM, 3 h [1]: 0.142 ± 0.009 mm
- Edema inhibition %, 6 h [1]: 96%
- Edema thickness ± SEM, 6 h [1]: 0.070 ± 0.005 mm
- Ulcer index, mean (rat stomach): 3.5 mm

- Severity of histopathological lesions of the stomach (in words) (rat's stomach): severe lesions
SMILES: COc1ccc2c(c1)c(CC(=O)O)c(C)n2C(=O)c1ccc(Cl)cc1 [Indomethacin, indomethacin, reference compound]
- Edema inhibition %, 3 h [1]: 96%
- Edema thickness ± SEM, 3 h [1]: 0.083 ± 0.005 mm
- Edema inhibition %, 6 h [1]: 97%
- Edema thickness ± SEM, 6 h [1]: 0.051 ± 0.004 mm
- Ulcer index, mean (rat stomach): 13 mm
